Data set [1] has as its system SW1353. As to the kind of experiment: Induction of TIMP3 protein level in human HTB-94 cells at 100 ug/ml incubated for 36 hrs by Western blotting analysis. Format: functional, cell-based. The note with it: dose 100.0 µg/ml. The method, boiled down: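 HTB94 cells (5×10^5/well) washed in serum-free DMEM and treated 36 h with 100 μg/mL in serum-free DMEM. Conditioned medium was TCA-precipitated and run on non-reducing 15% SDS-PAGE, then transferred to PVDF. TIMP-3 was detected with rabbit anti-TIMP-3 and an IRDye 800CW secondary by infrared imaging. Values are expressed as % of 100 μg/mL suramin-treated samples on the same blot. n = 3, mean ± SD.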

Data set [2] concerns the target T1, Metalloproteinase inhibitor 3 (Homo sapiens, UniProt P35625).
T1 sequence (P35625 whole entry): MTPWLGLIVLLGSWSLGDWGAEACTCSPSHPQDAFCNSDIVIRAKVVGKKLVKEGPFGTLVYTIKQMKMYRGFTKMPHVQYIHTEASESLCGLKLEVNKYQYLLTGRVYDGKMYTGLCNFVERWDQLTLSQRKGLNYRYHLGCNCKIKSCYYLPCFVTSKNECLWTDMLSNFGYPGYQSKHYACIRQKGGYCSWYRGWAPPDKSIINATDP
As to the kind of experiment: Binding affinity to FLAG-tagged human TIMP3 expressed in HEK293 cells assessed as dissociation constant. Format: cell-based.

Data set [3] can be described thus: Induction of TIMP3 protein level in human HTB-94 cells incubated for 36 hrs by slot blotting analysis relative to 100 ug/ml suramin. The note with it: SW1353, 36 h. Format: functional, cell-based. The method, boiled down: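 Dose-response over 0–250 μg/mL for 36 h in serum-free DMEM using HTB94 cells (5×10^5/well). TIMP-3 in TCA-concentrated medium was measured by slot blot with anti-TIMP-3/IRDye 800CW detection, normalised to 100 μg/mL suramin on each blot. EC50 was fitted with a one-site specific binding model. n = 3, mean ± SD.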

Data set [4] has as its system SW1353. Briefly: Effect on TIMP3 mRNA level in human HTB-94 cells at 50 to 200 ug/ml incubated for 36 hrs by RT-qPCR analysis. Format: functional, cell-based. The note with it: dose 50-200 µg/ml. The method, boiled down: (§1)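 HTB94 cells (5×10^5/well) plated overnight, washed three times, then treated with analogue (50–200 μg/mL) in serum-free DMEM for 36 h. RNA was isolated and transcripts quantified by RT-qPCR (ΔΔCt), normalised to RN18S1 and to untreated cells. n = 3, mean ± SD.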
A general note: Quantitative PCR measures a nucleic acid by following its amplification.

Data set [5] deals with SW1353. Briefly: Effect on ADAMTS5 mRNA level in human HTB-94 cells at 50 to 200 ug/ml incubated for 36 hrs by RT-qPCR analysis. Format: functional, cell-based. The note with it: dose 50-200 µg/ml. The method, boiled down:
as §1

Data set [6] relates to SW1353. As to the kind of experiment: Effect on LRP1 mRNA level in human HTB-94 cells at 50 to 200 ug/ml incubated for 36 hrs by RT-qPCR analysis. Format: functional, cell-based. The note with it: dose 50-200 µg/ml. The method, boiled down:
as §1

Data set [7] has as its system SW1353. As to the kind of experiment: Effect on ADAMTS4 mRNA level in human HTB-94 cells at 50 to 200 ug/ml incubated for 36 hrs by RT-qPCR analysis. Format: functional, cell-based. The note with it: dose 50-200 µg/ml. The method, boiled down: as §1
The nature of data set [8]: Induction of TIMP3 protein level in human HTB-94 cells at 100 ug/ml incubated for 36 hrs by slot blotting analysis relative to suramin. Format: functional, SW1353. The note with it: dose 100 µg/ml. The method, boiled down:
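Serum-free 36 h treatment (100 μg/mL) of HTB94 cells (5×10^5/well). TCA-concentrated conditioned medium was slot-blotted onto nitrocellulose and probed with rabbit anti-TIMP-3 and an IRDye 800CW secondary, then imaged by infrared fluorescence. Pixel volume is expressed relative to 100 μg/mL suramin samples on the same blot (100%). n = 3, mean ± SD.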

Data set [9] can be described thus: Cytotoxicity against porcine Chondrocyte assessed cell number at 100 ug/ml incubated for 3 days in presence of IL-1beta by MTS assay. Format: toxicity, cell-based, Sus scrofa. The note with it: pig, 72 h, dose 100 µg/ml, time 3 day. The method, boiled down:
(§2)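 Primary porcine chondrocytes, released by pronase E then type II collagenase digestion of cartilage and plated at 10^4/well, were washed in serum-free DMEM. They were exposed to 100 μg/mL analogue, with or without IL-1β (10 ng/mL), for 3 days. Cell number was read by MTS against a twice freeze/thawed control. n = 3 biological replicates, mean ± SD.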
On the technique in general: Formazan colour is commonly taken as a measure of viable cells.

The subject of data set [10] is SW1353. Briefly: Effect on MMP13 mRNA level in human HTB-94 cells at 50 to 200 ug/ml incubated for 36 hrs by RT-qPCR analysis. Format: functional, cell-based. The note with it: dose 50-200 µg/ml. The method, boiled down:
as §1

A short description of data set [11]: Cytotoxicity against porcine Chondrocyte assessed cell number at 100 ug/ml incubated for 3 days by MTS assay. Format: toxicity, cell-based, Sus scrofa. The note with it: pig, 72 h, dose 100 µg/ml, time 3 day. The method, boiled down:
as §2

The species entered for another data set is Sus scrofa. Briefly: Inhibition of cartilage degradation in porcine cartilage explants assessed as inhibition of IL-1beta-induced aggrecan release at 100 ug/ml measured after 3 days by DMMB assay. Format: functional, tissue-based. The note with it: Cartilage tissue, dose 100.0 µg/ml, time 3.0 day. The method, boiled down: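 Porcine metacarpophalangeal cartilage explants (3–9-month-old pigs), rested 48 h after dissection, were washed and treated 72 h with IL-1β (10 ng/mL) plus 100 μg/mL analogue. Medium was DMEM with 0.1% FCS, amphotericin B and 10 mM HEPES. Aggrecan released into the medium was measured by DMMB assay. n = 3 biological × 2 technical replicates, mean ± SD.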

For data set [12], the system named is SW1353. As to the kind of experiment: Cytotoxicity against human HTB-94 cells assessed as cell viability at 100 ug/ml measured after 36 h by MTS assay.

The text below walks through data of ChEMBL document CHEMBL5325487, “Suramin analogues protect cartilage against osteoarthritic breakdown by increasing levels of tissue inhibitor of metalloproteinases 3 (TIMP-3) in the tissue” (Bioorg Med Chem, 2023).

Broadly, the pKd is the Kd on a negative log10 scale, so that one unit is a factor of ten. In general, pEC50 refers to −log10 of the EC50, conventionally taken in molar units.

pEC50, pKd: −log10 of the molar value. Calls of active or inactive are those of the source. No cut-off for these calls is given here. Bounds are passed on as bounds.

Consider `Nc1ccc(C(=O)Nc2ccc(C(=O)Nc3cc(S(=O)(=O)O)cc4cc(S(=O)(=O)O)cc(S(=O)(=O)O)c34)cc2)cc1`, for which, in the data set on SW1353 [1], the result was inactive.

With `O=C(Nc1cccc(C(=O)Nc2cc(C(=O)Nc3ccc(S(=O)(=O)O)c4cc(S(=O)(=O)O)cc(S(=O)(=O)O)c34)ccc2F)c1)Nc1cccc(C(=O)Nc2cc(C(=O)Nc3ccc(S(=O)(=O)O)c4cc(S(=O)(=O)O)cc(S(=O)(=O)O)c34)ccc2F)c1`, in data set [2], the pKd was 8.81.

As to `O=C(Nc1ccc(C(=O)Nc2ccc(C(=O)Nc3cc(S(=O)(=O)O)cc4cc(S(=O)(=O)O)cc(S(=O)(=O)O)c34)cc2)cc1)Nc1ccc(C(=O)Nc2ccc(C(=O)Nc3cc(S(=O)(=O)O)cc4cc(S(=O)(=O)O)cc(S(=O)(=O)O)c34)cc2)cc1`, the pEC50 in [3] was 4.72. Also, the outcome in the data set with SW1353 [4], with SW1353 [5], in the data set on SW1353 [6], in the data set with SW1353 [7] and in the data set on SW1353 [10] was inactive. In addition, the result in the data set with SW1353 [1] was Active. Also, the results for the Activity in data set [8], in data set [9] and in [11] were 30%, “Non-Toxic” and “Non-Toxic”, respectively.

`O=C(Nc1cccc(C(=O)Nc2ccc(S(=O)(=O)O)c3cc(S(=O)(=O)O)cc(S(=O)(=O)O)c23)c1)Nc1cccc(C(=O)Nc2ccc(S(=O)(=O)O)c3cc(S(=O)(=O)O)cc(S(=O)(=O)O)c23)c1`: in data set [2], the pKd is 7.58.

In the case of `Cc1ccc(C(=O)Nc2ccc(P(=O)(O)O)cc2P(=O)(O)O)cc1NC(=O)c1cccc(NC(=O)Nc2cccc(C(=O)Nc3cc(C(=O)Nc4ccc(P(=O)(O)O)cc4P(=O)(O)O)ccc3C)c2)c1`, in [2], the negative logarithm of the Kd (pKd) was under 7.00.

Consider `O=C(Nc1cc(S(=O)(=O)O)cc2cc(S(=O)(=O)O)cc(S(=O)(=O)O)c12)c1ccc([N+](=O)[O-])cc1`, for which, in the data set on SW1353 [1], the result was inactive.

Turning to `O=C(Nc1ccc(C(=O)Nc2ccc(C(=O)Nc3ccc(S(=O)(=O)O)c4cc(S(=O)(=O)O)cc(S(=O)(=O)O)c34)cc2)cc1)Nc1ccc(C(=O)Nc2ccc(C(=O)Nc3ccc(S(=O)(=O)O)c4cc(S(=O)(=O)O)cc(S(=O)(=O)O)c34)cc2)cc1`, the pEC50 in data set [3] was 4.77.

On to `O=C(Nc1cccc(C(=O)Nc2cc(S(=O)(=O)O)cc3ccc(S(=O)(=O)O)cc23)c1)Nc1cccc(C(=O)Nc2cc(S(=O)(=O)O)cc3ccc(S(=O)(=O)O)cc23)c1`, for which the negative-log Kd (pKd) in data set [2] is under 7.00.

For the compound `Nc1ccc(C(=O)Nc2cc(S(=O)(=O)O)cc3cc(S(=O)(=O)O)cc(S(=O)(=O)O)c23)cc1`, the result in the data set on SW1353 [1] was inactive.

Consider `O=C(Nc1ccc(C(=O)Nc2cccc(C(=O)Nc3cc(S(=O)(=O)O)cc4cc(S(=O)(=O)O)cc(S(=O)(=O)O)c34)c2)cc1)Nc1ccc(C(=O)Nc2cccc(C(=O)Nc3cc(S(=O)(=O)O)cc4cc(S(=O)(=O)O)cc(S(=O)(=O)O)c34)c2)cc1`, for which the inhibition entry in the data set filed under Sus scrofa is “Active”. Also, the negative logarithm of the EC50 (pEC50) in data set [3] is 4.77. Moreover, the Activity entry with SW1353 [12] is “Non-Toxic”; in data set [8], -50%.

On to `O=C(Nc1cc(C(=O)Nc2ccc(S(=O)(=O)O)cc2S(=O)(=O)O)cc(C(=O)Nc2ccc(S(=O)(=O)O)cc2S(=O)(=O)O)c1)Nc1cc(C(=O)Nc2ccc(S(=O)(=O)O)cc2S(=O)(=O)O)cc(C(=O)Nc2ccc(S(=O)(=O)O)cc2S(=O)(=O)O)c1`, for which the negative-log Kd (pKd) in data set [2] is 8.33.

For the compound `O=C(Nc1ccc(C(=O)Nc2cc(S(=O)(=O)O)cc3cc(S(=O)(=O)O)cc(S(=O)(=O)O)c23)cc1)c1ccc([N+](=O)[O-])cc1`, the result with SW1353 [1] was inactive.

Turning to `O=C(Nc1cccc(C(=O)Nc2ccc(C(=O)Nc3cc(S(=O)(=O)O)cc4cc(S(=O)(=O)O)cc(S(=O)(=O)O)c34)cc2)c1)Nc1cccc(C(=O)Nc2ccc(C(=O)Nc3cc(S(=O)(=O)O)cc4cc(S(=O)(=O)O)cc(S(=O)(=O)O)c34)cc2)c1`, the inhibition entry in the data set filed under Sus scrofa is “Active”. For the same compound, the results for the Activity result (in the data set on SW1353 [12]; in [8]) were “Non-Toxic” and -50%, respectively.

As for `Cc1ccc(C(=O)Nc2ccc(S(=O)(=O)O)c3cc(S(=O)(=O)O)cc(S(=O)(=O)O)c23)cc1NC(=O)c1cccc(NC(=O)Nc2cccc(C(=O)Nc3cc(C(=O)Nc4ccc(S(=O)(=O)O)c5cc(S(=O)(=O)O)cc(S(=O)(=O)O)c45)ccc3C)c2)c1` [SURAMIN], the pEC50 in data set [3] was 4.82. Moreover, the result in the data set on SW1353 [1] was Active. Besides, the result in the data set with SW1353 [5], in the data set with SW1353 [6], with SW1353 [7] and with SW1353 [10] was inactive. In addition, the Activity entry in data set [9] and in data set [11] was “Non-Toxic” throughout.

For the compound `O=C(Nc1cc(C(=O)Nc2ccc(S(=O)(=O)O)cc2)cc(C(=O)Nc2ccc(S(=O)(=O)O)cc2)c1)Nc1cc(C(=O)Nc2ccc(S(=O)(=O)O)cc2)cc(C(=O)Nc2ccc(S(=O)(=O)O)cc2)c1`, the negative-log Kd (pKd) in data set [2] is 8.16.
